According to ChEMBL document CHEMBL1140108, “In vivo positron emission tomography (PET) imaging with an alphavbeta6 specific peptide radiolabeled using 18F-"click" chemistry: evaluation and comparison with the corresponding 4-[18F]fluorobenzoyl- and 2-[18F]fluoropropionyl-peptides” (J Med Chem, 2008):

Legend:
Conditions in all cases: in vivo
[1] = Biodistribution in gall bladder of athymic nu/nu mouse bearing human alphavbeta6 expressing DX3purobeta6 cells at 15 to 30 uCi, iv after 1 hr; assay type: ADME, organism-based
Method in brief: (§1)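 Male athymic nu/nu mice carried s.c. xenografts on opposite shoulder flanks: 3 × 10^6 DX3puro or DX3puroβ6 cells in serum-free DMEM, integrin expression checked by flow cytometry beforehand, used 2-5 weeks later. [18F]-peptide (approx. 15-30 μCi) in isotonic solution given i.v. via tail-vein catheter under 3% isoflurane. 1 h conscious uptake, then sacrificed and dissected (n = 3 per tracer). Organs γ-counted, decay-corrected, reported as % ID/g.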

Lung = assay: Biodistribution in lung of athymic nu/nu mouse bearing human alphavbeta6 expressing DX3purobeta6 cells at 15 to 30 uCi, iv after 1 hr; assay type: ADME, organism-based; method in brief: as §1
[2] = Biodistribution ratio of human alphavbeta6 expressing DX3purobeta6 cells bearing athymic nu/nu mouse to blood of athymic nu/nu mouse bearing human alphavbeta6 expressing DX3purobeta6 cells at 15 to 30 uCi, iv after 1 hr; assay type: ADME, organism-based
Method in brief: (§2)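 Tumour ratios were taken from 1 h biodistribution in male nu/nu mice bearing DX3puro and DX3puroβ6 s.c. shoulder xenografts (3 × 10^6 cells). Dosing was approx. 15-30 μCi [18F]-peptide i.v. by tail-vein catheter under isoflurane, with conscious uptake. Tissues were γ-counted as decay-corrected % ID/g (n = 3 per tracer), and the ratio was formed from these values.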

Urinary bladder = assay: Biodistribution in bladder of athymic nu/nu mouse bearing human alphavbeta6 expressing DX3purobeta6 cells at 15 to 30 uCi, iv after 1 hr; assay type: ADME, organism-based; method in brief: as §1
Kidney = assay: Biodistribution in kidney of athymic nu/nu mouse bearing human alphavbeta6 expressing DX3purobeta6 cells at 15 to 30 uCi, iv after 1 hr; assay type: ADME, organism-based; method in brief: as §1
Brain = assay: Biodistribution in brain of athymic nu/nu mouse bearing human alphavbeta6 expressing DX3purobeta6 cells at 15 to 30 uCi, iv after 1 hr; assay type: ADME, organism-based; method in brief: as §1
[3] = Biodistribution in human alphavbeta6 deficient DX3puro cells bearing athymic nu/nu mouse at 15 to 30 uCi, iv after 1 hr; assay type: ADME, organism-based; method in brief: as §1
Pancreas = assay: Biodistribution in pancreas of athymic nu/nu mouse bearing human alphavbeta6 expressing DX3purobeta6 cells at 15 to 30 uCi, iv after 1 hr; assay type: ADME, organism-based; method in brief: as §1
Stomach = assay: Biodistribution in stomach of athymic nu/nu mouse bearing human alphavbeta6 expressing DX3purobeta6 cells at 15 to 30 uCi, iv after 1 hr; assay type: ADME, organism-based; method in brief: as §1
[4] = Biodistribution in human alphavbeta6 expressing DX3purobeta6 cells bearing athymic nu/nu mouse at 15 to 30 uCi, iv after 1 hr; assay type: ADME, organism-based; method in brief: as §1
[5] = Biodistribution ratio of human alphavbeta6 expressing DX3purobeta6 cells to human alphavbeta6 deficient DX3puro cells bearing athymic nu/nu mouse at 15 to 30 uCi, iv after 1 hr; assay type: ADME, organism-based; method in brief: as §2
Bone = assay: Biodistribution in bone of athymic nu/nu mouse bearing human alphavbeta6 expressing DX3purobeta6 cells at 15 to 30 uCi, iv after 1 hr; assay type: ADME, organism-based, Bone element; method in brief: as §1
Blood = assay: Biodistribution in blood of athymic nu/nu mouse bearing human alphavbeta6 expressing DX3purobeta6 cells at 15 to 30 uCi, iv after 1 hr; assay type: ADME, organism-based; method in brief: as §1
Liver = assay: Biodistribution in liver of athymic nu/nu mouse bearing human alphavbeta6 expressing DX3purobeta6 cells at 15 to 30 uCi, iv after 1 hr; assay type: ADME, organism-based; method in brief: as §1
Spleen = assay: Biodistribution in spleen of athymic nu/nu mouse bearing human alphavbeta6 expressing DX3purobeta6 cells at 15 to 30 uCi, iv after 1 hr; assay type: ADME, organism-based; method in brief: as §1
Muscle tissue = assay: Biodistribution in muscle of athymic nu/nu mouse bearing human alphavbeta6 expressing DX3purobeta6 cells at 15 to 30 uCi, iv after 1 hr; assay type: ADME, organism-based; method in brief: as §1
Heart = assay: Biodistribution in heart of athymic nu/nu mouse bearing human alphavbeta6 expressing DX3purobeta6 cells at 15 to 30 uCi, iv after 1 hr; assay type: ADME, organism-based; method in brief: as §1
[6] = Biodistribution in urine of athymic nu/nu mouse bearing human alphavbeta6 expressing DX3purobeta6 cells at 15 to 30 uCi, iv after 1 hr; assay type: ADME, organism-based; method in brief: as §1

Row | Drug uptake [1] | Drug uptake (Lung) | Ratio [2] | Drug uptake (Urinary bladder) | Drug uptake (Kidney) | Drug uptake (Brain) | Drug uptake [3] | Drug uptake (Pancreas) | Drug uptake (Stomach) | Drug uptake [4] | Ratio [5] | Drug uptake (Bone) | Drug uptake (Blood) | Drug uptake (Liver) | Drug uptake (Spleen) | Drug uptake (Muscle tissue) | Drug uptake (Heart) | Drug uptake [6] | Compound
1 | 15.05 % ID/g | 1.39 % ID/g | 2.5 | 8.25 % ID/g | 3.56 % ID/g | 0.02 % ID/g | 0.21 % ID/g | 0.23 % ID/g | 1.33 % ID/g | 0.66 % ID/g | 3.1 | 0.29 % ID/g | 0.27 % ID/g | 0.63 % ID/g | 0.07 % ID/g | 0.56 % ID/g | 0.31 % ID/g | – | CC(C)C[C@H](NC(=O)[C@H](CC(=O)O)NC(=O)CNC(=O)[C@H](CCCNC(=N)N)NC(=O)[C@H](CC(C)C)NC(=O)[C@H](CC(N)=O)NC(=O)[C@@H]1CCCN1C(=O)[C@@H](NC(=O)[C@H](C)NC(=O)[C@H](CC(N)=O)NC(=O)c1ccc([18F])cc1)C(C)C)C(=O)N[C@@H](CCC(N)=O)C(=O)N[C@H](C(=O)N[C@@H](CC(C)C)C(=O)N[C@@H](C)C(=O)N[C@@H](CCC(N)=O)C(=O)N[C@@H](CCCCN)C(=O)N[C@H](C(=O)N[C@@H](C)C(=O)N[C@@H](CCCNC(=N)N)C(=O)N[C@H](C(N)=O)[C@@H](C)O)C(C)C)C(C)C [[18F]-FBA-A20FMDV2]
2 | 4.72 % ID/g | 1.83 % ID/g | 2.3 | 6.24 % ID/g | 9.5 % ID/g | 0.05 % ID/g | 0.31 % ID/g | 0.3 % ID/g | 0.97 % ID/g | 1.01 % ID/g | 3.3 | 0.39 % ID/g | 0.43 % ID/g | 1.12 % ID/g | 0.13 % ID/g | 1.01 % ID/g | 0.47 % ID/g | 501 % ID/g | CC(C)C[C@H](NC(=O)[C@H](CC(=O)O)NC(=O)CNC(=O)[C@H](CCCNC(=N)N)NC(=O)[C@H](CC(C)C)NC(=O)[C@H](CC(N)=O)NC(=O)[C@@H]1CCCN1C(=O)[C@@H](NC(=O)[C@H](C)NC(=O)[C@H](CC(N)=O)NC(=O)CCn1cc(CCC[18F])nn1)C(C)C)C(=O)N[C@@H](CCC(N)=O)C(=O)N[C@H](C(=O)N[C@@H](CC(C)C)C(=O)N[C@@H](C)C(=O)N[C@@H](CCC(N)=O)C(=O)N[C@@H](CCCCN)C(=O)N[C@H](C(=O)N[C@@H](C)C(=O)N[C@@H](CCCNC(=N)N)C(=O)N[C@H](C(N)=O)[C@@H](C)O)C(C)C)C(C)C
3 | 2.13 % ID/g | 2.06 % ID/g | 1.8 | 5.3 % ID/g | 4.87 % ID/g | 0.28 % ID/g | 0.61 % ID/g | 0.39 % ID/g | 3.61 % ID/g | 1.18 % ID/g | 1.9 | 0.38 % ID/g | 0.64 % ID/g | 0.51 % ID/g | 0.32 % ID/g | 0.82 % ID/g | 0.62 % ID/g | 311 % ID/g | CC(C)C[C@H](NC(=O)[C@H](CC(=O)O)NC(=O)CNC(=O)[C@H](CCCNC(=N)N)NC(=O)[C@H](CC(C)C)NC(=O)[C@H](CC(N)=O)NC(=O)[C@@H]1CCCN1C(=O)[C@@H](NC(=O)[C@H](C)NC(=O)[C@H](CC(N)=O)NC(=O)C(C)[18F])C(C)C)C(=O)N[C@@H](CCC(N)=O)C(=O)N[C@H](C(=O)N[C@@H](CC(C)C)C(=O)N[C@@H](C)C(=O)N[C@@H](CCC(N)=O)C(=O)N[C@@H](CCCCN)C(=O)N[C@H](C(=O)N[C@@H](C)C(=O)N[C@@H](CCCNC(=N)N)C(=O)N[C@H](C(N)=O)[C@@H](C)O)C(C)C)C(C)C (stereo partly drawn)
